Active and inactive are the calls of the source. The rule behind the calls is not given here.
Assays:
[1] = target: Vascular endothelial growth factor receptor 2 (Homo sapiens) (UniProt P35968); experiment: Inhibition of human KDR using […] as substrate at 1 uM measured after 20 mins at 30 degC by liquid scintillation counting method in presence of [gamma-32P]-ATP
[2] = target: Fibroblast growth factor receptor 1 (Homo sapiens) (UniProt P11362); experiment: Inhibition of human FGFR1 using myelin basic protein as substrate at 1 uM measured after 20 mins at 30 degC by liquid scintillation counting method in presence of [gamma-32P]-ATP
Fibroblast growth factor receptor 1 (Homo sapiens), sequence (P11362 22-822 limits assumed): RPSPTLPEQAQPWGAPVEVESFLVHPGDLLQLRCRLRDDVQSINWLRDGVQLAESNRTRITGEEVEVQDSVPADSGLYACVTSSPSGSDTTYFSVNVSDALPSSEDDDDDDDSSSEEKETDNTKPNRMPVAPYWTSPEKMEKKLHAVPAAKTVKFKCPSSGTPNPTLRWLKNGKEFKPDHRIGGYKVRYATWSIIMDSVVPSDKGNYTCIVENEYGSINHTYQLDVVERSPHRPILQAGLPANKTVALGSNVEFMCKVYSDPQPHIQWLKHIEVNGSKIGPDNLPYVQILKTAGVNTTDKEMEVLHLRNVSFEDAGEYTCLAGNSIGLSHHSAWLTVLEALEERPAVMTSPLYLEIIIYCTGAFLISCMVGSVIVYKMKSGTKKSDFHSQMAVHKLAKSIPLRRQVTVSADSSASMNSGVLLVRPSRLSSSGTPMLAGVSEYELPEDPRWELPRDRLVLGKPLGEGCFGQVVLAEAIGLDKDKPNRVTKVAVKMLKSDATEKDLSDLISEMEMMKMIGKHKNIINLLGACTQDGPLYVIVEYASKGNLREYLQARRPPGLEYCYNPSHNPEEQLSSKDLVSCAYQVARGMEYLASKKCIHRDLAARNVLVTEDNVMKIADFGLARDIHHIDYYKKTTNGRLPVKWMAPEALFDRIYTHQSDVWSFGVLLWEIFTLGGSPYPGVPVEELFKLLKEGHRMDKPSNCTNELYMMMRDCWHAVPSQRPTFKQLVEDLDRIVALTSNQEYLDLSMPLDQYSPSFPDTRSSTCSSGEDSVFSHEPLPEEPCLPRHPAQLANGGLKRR

[3] = target: Tyrosine-protein kinase ABL1 (Homo sapiens) (UniProt P00519); experiment: Inhibition of human Abl1 using myelin basic protein as substrate at 1 uM measured after 20 mins at 30 degC by liquid scintillation counting method in presence of [gamma-32P]-ATP
Tyrosine-protein kinase ABL1 (Homo sapiens), sequence (P00519 whole entry): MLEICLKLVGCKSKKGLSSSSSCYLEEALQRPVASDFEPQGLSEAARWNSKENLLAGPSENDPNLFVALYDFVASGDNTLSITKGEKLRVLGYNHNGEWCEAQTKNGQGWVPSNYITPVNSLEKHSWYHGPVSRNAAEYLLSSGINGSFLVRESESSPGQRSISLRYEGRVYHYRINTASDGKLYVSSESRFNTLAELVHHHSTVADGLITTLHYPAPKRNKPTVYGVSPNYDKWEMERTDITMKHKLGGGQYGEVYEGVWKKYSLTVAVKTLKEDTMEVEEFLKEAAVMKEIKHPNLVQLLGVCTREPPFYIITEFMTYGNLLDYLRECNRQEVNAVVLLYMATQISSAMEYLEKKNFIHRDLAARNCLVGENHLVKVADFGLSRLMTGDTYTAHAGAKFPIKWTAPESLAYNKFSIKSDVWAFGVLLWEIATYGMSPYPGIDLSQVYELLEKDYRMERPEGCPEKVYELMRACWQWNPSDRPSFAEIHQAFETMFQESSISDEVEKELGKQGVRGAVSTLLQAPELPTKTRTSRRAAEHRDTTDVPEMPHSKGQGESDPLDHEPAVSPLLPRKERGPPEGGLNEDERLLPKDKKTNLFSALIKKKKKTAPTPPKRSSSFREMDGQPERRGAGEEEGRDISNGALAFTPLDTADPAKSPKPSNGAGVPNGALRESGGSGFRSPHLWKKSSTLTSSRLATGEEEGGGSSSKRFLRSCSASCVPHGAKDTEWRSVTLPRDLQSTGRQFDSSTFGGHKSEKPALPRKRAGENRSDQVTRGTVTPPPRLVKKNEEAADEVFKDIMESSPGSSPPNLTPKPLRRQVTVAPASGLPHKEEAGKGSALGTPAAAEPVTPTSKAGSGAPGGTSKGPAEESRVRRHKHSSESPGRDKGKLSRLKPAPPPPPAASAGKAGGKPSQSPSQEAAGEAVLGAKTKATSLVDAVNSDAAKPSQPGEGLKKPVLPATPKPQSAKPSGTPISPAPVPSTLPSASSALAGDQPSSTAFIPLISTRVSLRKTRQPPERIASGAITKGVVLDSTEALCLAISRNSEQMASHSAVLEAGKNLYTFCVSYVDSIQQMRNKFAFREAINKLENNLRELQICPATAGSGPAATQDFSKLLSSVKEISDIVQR

[4] = target: Proto-oncogene tyrosine-protein kinase Src (Homo sapiens) (UniProt P12931); experiment: Inhibition of human Src using myelin basic protein as substrate at 1 uM measured after 20 mins at 30 degC by liquid scintillation counting method in presence of [gamma-32P]-ATP
Proto-oncogene tyrosine-protein kinase Src (Homo sapiens), sequence (P12931 2-536 limits assumed): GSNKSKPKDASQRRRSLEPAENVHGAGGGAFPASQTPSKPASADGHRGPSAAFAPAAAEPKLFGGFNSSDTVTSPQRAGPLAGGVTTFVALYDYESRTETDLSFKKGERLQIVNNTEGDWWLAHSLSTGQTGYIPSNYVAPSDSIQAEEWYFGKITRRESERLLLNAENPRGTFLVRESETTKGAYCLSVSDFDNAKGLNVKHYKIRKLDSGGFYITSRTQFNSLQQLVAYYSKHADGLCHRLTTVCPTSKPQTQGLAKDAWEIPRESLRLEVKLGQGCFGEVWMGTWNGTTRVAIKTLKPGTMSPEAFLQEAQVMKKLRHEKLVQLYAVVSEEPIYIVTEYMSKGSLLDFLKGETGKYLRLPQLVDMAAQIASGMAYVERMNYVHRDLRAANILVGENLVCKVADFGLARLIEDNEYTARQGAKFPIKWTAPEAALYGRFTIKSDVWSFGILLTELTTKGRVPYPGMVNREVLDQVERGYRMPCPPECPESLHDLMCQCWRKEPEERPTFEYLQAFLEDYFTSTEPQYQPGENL

[5] = target: Platelet-derived growth factor receptor beta (Homo sapiens) (UniProt P09619); experiment: Inhibition of human PDGFR-beta at 1 uM measured after 20 mins at 30 degC by liquid scintillation counting method in presence of [gamma-32P]-ATP
Platelet-derived growth factor receptor beta (Homo sapiens), sequence (P09619 whole entry): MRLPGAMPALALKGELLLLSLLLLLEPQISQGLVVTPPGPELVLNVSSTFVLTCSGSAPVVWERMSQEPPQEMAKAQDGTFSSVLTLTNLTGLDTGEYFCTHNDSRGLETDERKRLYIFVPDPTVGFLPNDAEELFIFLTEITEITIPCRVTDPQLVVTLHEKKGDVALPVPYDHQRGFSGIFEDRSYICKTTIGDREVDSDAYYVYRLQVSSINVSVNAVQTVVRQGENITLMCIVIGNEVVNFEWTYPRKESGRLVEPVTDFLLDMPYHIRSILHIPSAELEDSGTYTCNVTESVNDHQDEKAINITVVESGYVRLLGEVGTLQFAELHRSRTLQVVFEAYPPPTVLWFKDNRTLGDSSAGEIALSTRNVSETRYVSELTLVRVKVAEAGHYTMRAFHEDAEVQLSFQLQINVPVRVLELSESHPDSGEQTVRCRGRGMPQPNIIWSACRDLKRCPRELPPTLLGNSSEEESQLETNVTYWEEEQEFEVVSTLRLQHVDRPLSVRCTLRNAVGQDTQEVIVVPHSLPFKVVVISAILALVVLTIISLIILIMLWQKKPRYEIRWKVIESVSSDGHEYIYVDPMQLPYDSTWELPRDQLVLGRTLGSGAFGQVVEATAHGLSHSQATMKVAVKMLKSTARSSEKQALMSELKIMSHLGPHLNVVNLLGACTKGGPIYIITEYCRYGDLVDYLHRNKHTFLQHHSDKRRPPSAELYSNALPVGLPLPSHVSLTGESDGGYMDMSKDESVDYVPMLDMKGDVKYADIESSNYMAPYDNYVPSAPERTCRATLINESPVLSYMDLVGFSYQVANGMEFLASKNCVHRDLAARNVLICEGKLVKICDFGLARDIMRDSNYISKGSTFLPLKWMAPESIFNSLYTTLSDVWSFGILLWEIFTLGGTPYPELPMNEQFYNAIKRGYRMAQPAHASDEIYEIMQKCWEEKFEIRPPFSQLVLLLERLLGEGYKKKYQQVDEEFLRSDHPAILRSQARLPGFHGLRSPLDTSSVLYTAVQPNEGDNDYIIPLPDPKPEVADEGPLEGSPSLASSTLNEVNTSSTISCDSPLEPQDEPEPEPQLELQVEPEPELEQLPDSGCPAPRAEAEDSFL

[6] = target: Serine/threonine-protein kinase mTOR (Homo sapiens) (UniProt P42345); experiment: Inhibition of human mTOR using PHAS-1 as substrate at 1 uM measured after 20 mins at 30 degC by liquid scintillation counting method in presence of [gamma-32P]-ATP
Homo sapiens [7] = species: Homo sapiens; experiment: Inhibition of human PI3K using phosphatidylinositol 4,5-diphosphate as substrate at 1 uM measured after 20 mins at 30 degC by liquid scintillation counting method in presence of [gamma-32P]-ATP
[8] = Reduction of COL1A1 mRNA expression in healthy human HSC cells at 1 uM by RT-PCR analysis; format: functional, cell-based
In short: (§1)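 HSCs or ISEMFs were treated with compound for 24 h. Total RNA was extracted and DNase I-treated, then used for quantitative PCR of the target transcript. Values were normalized to 18S rRNA and relative change was calculated by the ΔΔCT method. Triplicate per isolated cell batch.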

[9] = Reduction of COL1A1 mRNA expression in crohn's disease patient isolated ISEMF at 1 uM by RT-PCR analysis; format: functional; conditions: Homo sapiens; in short: as §1
[10] = Reduction of COL1A1 mRNA expression in healthy human ISEMF at 1 uM by RT-PCR analysis; format: functional; in short: as §1
[11] = Cytotoxicity against human HSC cells assessed as cell viability at 1 uM after 72 hrs by MTT assay; format: cell-based
In short: (§2)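 MTT viability in primary human HSCs or ISEMFs seeded at 2 × 10³ cells/well. Cells were exposed to compound for 72 h, then to MTT 0.50 mg/ml for 4 h. Viability is expressed as % of the respective untreated cells. Triplicate per isolated cell batch.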

[12] = Cytotoxicity against healthy human ISEMF assessed as cell viability at 1 uM after 72 hrs by MTT assay; in short: as §2
[13] = Cytotoxicity against crohn's disease patient isolated ISEMF assessed as cell viability at 1 uM after 72 hrs by MTT assay; conditions: human; in short: as §2
[14] = Reduction of FN1 mRNA expression in human HSC cells at 1 uM by RT-PCR analysis; format: functional, cell-based; in short: as §1
[15] = Reduction of FN1 mRNA expression in healthy human ISEMF at 1 uM by RT-PCR analysis; format: functional; in short: as §1
[16] = Reduction of FN1 mRNA expression in crohn's disease patient isolated ISEMF at 1 uM by RT-PCR analysis; format: functional; conditions: Homo sapiens; in short: as §1
[17] = Reduction of TIMP1 mRNA expression in human HSC cells at 1 uM by RT-PCR analysis; format: functional, cell-based; in short: as §1
[18] = Reduction of TIMP1 mRNA expression in healthy human ISEMF at 1 uM by RT-PCR analysis; format: functional; in short: as §1
[19] = Reduction of TIMP1 mRNA expression in crohn's disease patient isolated ISEMF at 1 uM by RT-PCR analysis; format: functional; conditions: Homo sapiens; in short: as §1
HSC = experiment: Antiproliferative activity against VEGF induced human HSC cells at 1 uM after 72 hrs by carboxyfluorescein diacetate succinimidyl ester dye-based FACS flow cytometric method; format: functional, cell-based
In short: (§3)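 Primary human HSCs (from collagenase/pronase digests of non-pathological liver, Percoll gradient) or ISEMFs (from collagenase-digested gut biopsies, CD90-checked) were CFSE-loaded for 10 min at 37 °C in PBS with 0.1% BSA. Loading was quenched with 5 volumes of ice-cold medium. After 16 h, cells were washed and given compound plus 1 ng/ml VEGF for 72 h. Read-out was dye partitioning by flow cytometry, as % CFSE-positive cells. Duplicate per cell batch; mean ± SE.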

Homo sapiens [20] = species: Homo sapiens; experiment: Antiproliferative activity against VEGF induced healthy human ISEMF at 1 uM after 72 hrs by carboxyfluorescein diacetate succinimidyl ester dye-based FACS flow cytometric method; format: functional; in short: as §3
Homo sapiens [21] = species: Homo sapiens; experiment: Antiproliferative activity against VEGF induced crohn's disease patient isolated ISEMF at 1 uM after 72 hrs by carboxyfluorescein diacetate succinimidyl ester dye-based FACS flow cytometric method; format: functional; in short: as §3
[22] = target: T1, MAP kinase p38 (Homo sapiens) (UniProt O15264+Q15759+Q16539+P53778); experiment: Inhibition of p38 MAPK phosphorylation in human HSC cells at 1 uM after 4 hrs by western blotting analysis; format: cell-based
In short: (§4)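 Primary human cells were treated with compound for 4 h. Lysates were made in RIPA buffer with phosphatase and protease inhibitors and cleared by centrifugation. Proteins were run on 10% SDS-PAGE and blotted to nitrocellulose. Blots were probed for phospho-p38 MAPK with an HRP secondary and ECL detection, then reprobed for total p38 MAPK as loading control. Duplicate experiments.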

[23] = target: T1, MAP kinase p38 (Homo sapiens); experiment: Inhibition of p38 MAPK phosphorylation in crohn's disease patient isolated ISEMF at 1 uM after 4 hrs by western blotting analysis; in short: as §4

Vascular endothelial growth factor receptor 2 (Homo sapiens), sequence (P35968 whole entry): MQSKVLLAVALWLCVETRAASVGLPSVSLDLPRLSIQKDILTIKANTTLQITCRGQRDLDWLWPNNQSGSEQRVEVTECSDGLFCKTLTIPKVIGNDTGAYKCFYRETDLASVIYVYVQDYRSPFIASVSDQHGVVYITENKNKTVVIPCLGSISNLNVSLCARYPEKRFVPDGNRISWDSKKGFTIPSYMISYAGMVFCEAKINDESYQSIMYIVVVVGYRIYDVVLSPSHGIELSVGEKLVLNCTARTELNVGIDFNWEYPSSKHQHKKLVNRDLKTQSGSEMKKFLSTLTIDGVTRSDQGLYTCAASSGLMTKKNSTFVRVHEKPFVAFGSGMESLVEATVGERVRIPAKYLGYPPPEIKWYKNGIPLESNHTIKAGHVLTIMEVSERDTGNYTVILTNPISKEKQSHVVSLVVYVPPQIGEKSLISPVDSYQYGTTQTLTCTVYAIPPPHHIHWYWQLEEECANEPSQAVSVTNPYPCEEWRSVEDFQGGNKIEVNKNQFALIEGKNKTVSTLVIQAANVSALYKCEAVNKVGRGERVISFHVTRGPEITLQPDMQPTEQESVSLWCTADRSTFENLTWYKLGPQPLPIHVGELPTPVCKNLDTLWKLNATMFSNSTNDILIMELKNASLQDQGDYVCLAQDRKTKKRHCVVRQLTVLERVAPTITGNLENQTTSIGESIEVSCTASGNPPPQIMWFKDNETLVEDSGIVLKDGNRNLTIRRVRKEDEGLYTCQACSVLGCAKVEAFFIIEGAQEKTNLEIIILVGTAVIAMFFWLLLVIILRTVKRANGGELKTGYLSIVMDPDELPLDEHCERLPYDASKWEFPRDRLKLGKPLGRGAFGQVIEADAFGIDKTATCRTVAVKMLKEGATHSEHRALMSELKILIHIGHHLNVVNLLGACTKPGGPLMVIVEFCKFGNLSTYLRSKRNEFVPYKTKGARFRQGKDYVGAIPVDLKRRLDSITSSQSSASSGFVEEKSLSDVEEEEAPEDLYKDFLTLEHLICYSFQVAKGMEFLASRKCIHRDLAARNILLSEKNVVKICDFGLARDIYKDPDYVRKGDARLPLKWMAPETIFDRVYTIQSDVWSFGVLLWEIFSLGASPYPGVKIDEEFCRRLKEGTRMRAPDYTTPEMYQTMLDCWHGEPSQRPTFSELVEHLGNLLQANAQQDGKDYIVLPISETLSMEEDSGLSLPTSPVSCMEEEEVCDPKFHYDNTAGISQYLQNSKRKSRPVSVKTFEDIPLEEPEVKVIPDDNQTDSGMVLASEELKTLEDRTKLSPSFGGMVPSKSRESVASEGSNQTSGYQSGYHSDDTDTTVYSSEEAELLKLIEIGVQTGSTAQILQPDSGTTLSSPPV

SMILES | inhibition [1] [%] | inhibition [2] [%] | inhibition [3] [%] | inhibition [4] [%] | inhibition [5] [%] | inhibition [6] [%] | inhibition (Homo sapiens [7]) [%] | Activity [8] | Activity [9] | Activity [10] | Activity [11] | Activity [12] | Activity [13] | Activity [14] | Activity [15] | Activity [16] | Activity [17] | Activity [18] | Activity [19] | further results
COc1cc2ncn(Cc3ccc(Br)cc3)c(=O)c2cc1OC | 25 | 14 | 0 | 0 | 0 | 25 | 0 | – | – | – | – | – | – | – | – | – | – | – | – | –
COc1cc2ncn(Cc3cccc(Br)c3)c(=O)c2cc1OC | 31 | 11 | 0 | 0 | 22 | 18 | 15 | inactive | inactive | inactive | Non-toxic | Non-toxic | Non-toxic | inactive | inactive | inactive | inactive | inactive | inactive | –
COc1cc2ncn(CC(=O)c3ccc(Br)cc3)c(=O)c2cc1OC | 53 | 7 | 0 | 4 | 1 | 17 | 0 | – | – | – | Non-toxic | Non-toxic | Non-toxic | Active | inactive | Active | Active | inactive | Active | –
COc1cc2ncn(Cc3cccc(-c4ccccc4)c3)c(=O)c2cc1OC | 33 | 13 | 0 | 0 | 4 | 34 | 21 | – | – | – | – | – | – | – | – | – | – | – | – | –
O=C(Cn1cnc2cc3c(cc2c1=O)OCCO3)c1cccc(Br)c1 | 36 | 18 | 0 | 0 | 4 | 2 | 35 | Active | Active | Active | Non-toxic | Non-toxic | Non-toxic | – | – | – | – | – | – | inhibition [22]: Active; inhibition [23]: Active
Clc1ccc(Nc2nnc(Cc3ccncc3)c3ccccc23)cc1 [VATALANIB] | – | 31 | 25 | 16 | 72 | 49 | 18 | Active | Active | Active | Toxic | Toxic | Toxic | Active | inactive | Active | Active | inactive | Active | –
O=c1c2cc3c(cc2ncn1CC(O)c1cccc(Cl)c1)OCCO3 (stereo not drawn) | 26 | 5 | 1 | 0 | 0 | 1 | 0 | inactive | inactive | inactive | Non-toxic | Non-toxic | Non-toxic | inactive | inactive | inactive | inactive | inactive | inactive | –

Now from value to compound, other results behind:

inhibition [1] [%] | inhibition [2] [%] | inhibition [3] [%] | inhibition [4] [%] | inhibition [5] [%] | inhibition [6] [%] | inhibition (Homo sapiens [7]) [%] | SMILES | Activity [8] | Activity [9] | Activity [10] | Activity [11] | Activity [12] | Activity [13] | Activity [14] | Activity [15] | Activity [16] | Activity [17] | Activity [18] | Activity [19] | further results
45 | 10 | 0 | 5 | 13 | 37 | 25 | O=c1c2cc3c(cc2ncn1Cc1ccc(-c2ccccc2)cc1)OCCO3 | Active | Active | Active | Non-toxic | Non-toxic | Non-toxic | – | – | – | – | – | – | –
35 | 8 | 0 | 0 | 0 | 0 | 0 | O=c1c2cc3c(cc2ncn1Cc1cccc(-c2ccccc2)c1)OCO3 | Active | Active | Active | Non-toxic | Non-toxic | Non-toxic | – | – | – | – | – | – | –
25 | 6 | 4 | 0 | 4 | 10 | 0 | O=c1c2cc3c(cc2ncn1Cc1ccc(-c2ccccc2)cc1)OCO3 | – | – | – | – | – | – | – | – | – | – | – | – | –
27 | 1 | 0 | 0 | 45 | 17 | 7 | O=c1c2cc3c(cc2ncn1Cc1ccc(Br)cc1)OCO3 | inactive | inactive | inactive | Non-toxic | Non-toxic | Non-toxic | inactive | inactive | inactive | inactive | inactive | inactive | Activity (HSC): Active; Activity (Homo sapiens [20]): Active; Activity (Homo sapiens [21]): Active
12 | 7 | 0 | 0 | 0 | 28 | 28 | O=c1c2cc3c(cc2ncn1Cc1cccc(Br)c1)OCCO3 | – | – | – | – | – | – | – | – | – | – | – | – | –
12 | 1 | 0 | 0 | 1 | 13 | 0 | O=c1c2cc3c(cc2ncn1Cc1ccc(Br)cc1)OCCO3 | – | – | – | – | – | – | – | – | – | – | – | – | –
35 | 18 | 0 | 0 | 1 | 23 | 17 | O=C(Cn1cnc2cc3c(cc2c1=O)OCCO3)c1ccc(Br)cc1 | Active | Active | Active | Non-toxic | Non-toxic | Non-toxic | – | – | – | – | – | – | –

Reference: ChEMBL document CHEMBL3792341, “Substituted quinazolinones as kinase inhibitors endowed with anti-fibrotic properties” (Eur J Med Chem, 2016)
